The test system of series [1] is Trypanosoma brucei. Briefly: Inhibition of Trypanosoma brucei DPMS expressed in Escherichia coli assessed as residual enzyme activity at 1 mM relative to untreated control. The method, boiled down: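 Recombinant full-length membrane-bound T. brucei DPMS in E. coli membranes (70 ng/ml total protein). Buffer: 50 mM Na–Hepes pH 7.4, 25 mM KCl, 5 mM MgCl2, 5 mM MnCl2, 0.1% n-octyl-glucopyranoside. Substrates: dehydrofarnesol-phosphate and GDP-[3H]Man. Inhibitor at 1 mM; 10 min at 30 °C. Lipids extracted in CHCl3:MeOH, butanol phase counted. Activity relative to a no-inhibitor control.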

The test system of series [2] is Trypanosoma brucei. The experiment in a line: Antitrypanosomal activity against Trypanosoma brucei 427. The format is functional. The conditions noted are these: read-out: ED50 (the source's name). The method, boiled down: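 Bloodstream-form T. brucei strain 427 in culture; viability read by Alamar Blue; ED50 in μM; each experiment run at least in duplicate.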

Series [3] can be described thus: Cytotoxicity against human HeLa cells by alamar blue assay. The format is cell-based. Conditions: read-out: ED50 (the source's name). The method, boiled down: (§1)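 HeLa cells treated at 0.1 and 1.0 mM final; viability by Alamar Blue; inhibition expressed relative to a DMSO-only control.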
A general note: Alamar Blue is a resazurin reagent that responds to reducing activity.

Series [4] in a line: Cytotoxicity against human HeLa cells assessed as growth inhibition at 1 mM by alamar blue assay. The class given is cell-based. In a few lines:
as §1

The test system of series [5] is Trypanosoma brucei. The experiment in a line: Inhibition of Trypanosoma brucei 117 DPMS-mediated glycosylphosphatidylinositol anchor biosynthesis assessed as reduction of dolicholphosphate-mannose formation. In a few lines:
(§2)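 Cell-free GPI synthesis using bloodstream T. brucei variant 117 membranes, 1 × 10^7 cell equivalents per assay. Membranes washed in Hepes pH 7.4/KCl/MgCl2 buffer with TLCK and leupeptin. Reaction in buffer with MnCl2, tunicamycin and dithiothreitol. Labelled with GDP-[3H]Man plus 1 mM UDP-GlcNAc. Inhibitor in DMSO, 1 mM final.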

The test system of series [6] is Trypanosoma brucei. The experiment in a line: Inhibition of glycosylphosphatidylinositol anchor biosynthesis in Trypanosoma brucei 117 cell-free system assessed as reduction of Manalpha1-4GlcNH2-PI formation. The format is functional. In a few lines:
as §2

Series [7] deals with Trypanosoma brucei. The experiment in a line: Inhibition of glycosylphosphatidylinositol anchor biosynthesis in Trypanosoma brucei 117 cell-free system assessed as reduction of Manalpha1-6Manalpha1-4GlcNH2-PI formation formation. The class given is functional. In a few lines:
as §2

In series [8] the test system is Trypanosoma brucei. Briefly: Inhibition of glycosylphosphatidylinositol anchor biosynthesis in Trypanosoma brucei 117 cell-free system assessed as reduction of Manalpha1-2Manalpha1-6Manalpha1-4GlcNH2-PI formation. The class given is functional. In a few lines:
as §2

Series [9] concerns Trypanosoma brucei. Briefly: Inhibition of glycosylphosphatidylinositol anchor biosynthesis in Trypanosoma brucei 117 cell-free system assessed as reduction of Manalpha1-2Manalpha1-6Manalpha1-4GlcNH2-(acyl)PI formation. The class given is functional. In a few lines: as §2
Series [10] has as its system Trypanosoma brucei. The experiment in a line: Inhibition of glycosylphosphatidylinositol anchor biosynthesis in Trypanosoma brucei 117 cell-free system assessed as reduction of ethanolamine-P-Manalpha1-2Manalpha1-6Manalpha1-4GlcNH2-PI formation. The format is functional. In a few lines:
as §2

Calls of active or inactive are those of the source. The rule behind the calls is not given here.

A word on the inhibition: it is the change of the read-out against control, counted positive when it falls.

`O=C(O)CN1C(=O)/C(=C/c2ccccc2)SC1=S`: the Activity in the series on Trypanosoma brucei [1] turned out to be 42%. The EC50 in the series with Trypanosoma brucei [2] amounted to 232 µM. Moreover, the CC50 in series [3] was over 1000 µM.
Consider `O=C(O)CN1C(=O)/C(=C/c2ccc(OCc3ccccc3)cc2)SC1=S`, for which the Activity with Trypanosoma brucei [1] amounted to 10%. Further, in the series on Trypanosoma brucei [2], the EC50 is 338 µM. For the same compound, the CC50 in series [3] was over 1000 µM. In addition, in series [4], the inhibition at 1000 µM was determined as 20%. Besides, in the series on Trypanosoma brucei [5], the inhibition entry was “inactive”. The inhibition result with Trypanosoma brucei [6], with Trypanosoma brucei [7], with Trypanosoma brucei [8], in the series on Trypanosoma brucei [9] and in the series with Trypanosoma brucei [10] was “Active” in each case.
For the compound `O=C(O)CN1C(=O)/C(=C/c2ccc(Cl)cc2)SC1=S`, the Activity in the series with Trypanosoma brucei [1] turned out to be 86%. For the same compound, the EC50 with Trypanosoma brucei [2] stood at 398 µM.
On the same counts, the results for `N#Cc1ccc(/C=C2\SC(=S)N(CC(=O)O)C2=O)cc1` are 73% and 244 µM.
On to `O=C(O)CN1C(=O)/C(=C/c2ccc(OCc3ccccc3)c(OCc3ccccc3)c2)SC1=S`, for which the Activity in the series with Trypanosoma brucei [1] came to 20%. The EC50 with Trypanosoma brucei [2] turned out to be 492 µM. In addition, the CC50 in series [3] was over 1000 µM. In addition, the inhibition result in the series on Trypanosoma brucei [5], with Trypanosoma brucei [6], in the series with Trypanosoma brucei [7], with Trypanosoma brucei [8], with Trypanosoma brucei [9] and in the series on Trypanosoma brucei [10] was “Active” throughout.
For `O=C(O)CN1C(=O)/C(=C/c2cccc(OCc3ccccc3)c2)SC1=S`, in the series on Trypanosoma brucei [1], the Activity amounted to 23%. Besides, in the series with Trypanosoma brucei [2], the EC50 came to 96 µM. Also, the CC50 in [3] is over 1000 µM.
For the compound `O=C(O)CN1C(=O)/C(=C/c2ccc(O)cc2)SC1=S`, the Activity with Trypanosoma brucei [1] stood at 70%. The EC50 in the series with Trypanosoma brucei [2] is 427 µM. For the same compound, the CC50 in series [3] was over 1000 µM. The inhibition entry in the series on Trypanosoma brucei [5], in the series on Trypanosoma brucei [6], with Trypanosoma brucei [7], in the series on Trypanosoma brucei [8], in the series on Trypanosoma brucei [9] and with Trypanosoma brucei [10] was “Active” in each case.
As to `O=C(O)CN1C(=O)/C(=C/c2ccccc2O)SC1=S`, in the series with Trypanosoma brucei [1], the Activity worked out at 23%. The EC50 with Trypanosoma brucei [2] came out at 107 µM. In addition, the CC50 in series [3] is over 1000 µM. Also, the inhibition entry in the series with Trypanosoma brucei [5] is “inactive”. Besides, the inhibition entry in the series on Trypanosoma brucei [6], in the series on Trypanosoma brucei [7], with Trypanosoma brucei [8], in the series with Trypanosoma brucei [9] and in the series on Trypanosoma brucei [10] was “Active” in each case.
For `C#Cc1ccc(/C=C2\SC(=S)N(CC(=O)O)C2=O)cc1`, in the series on Trypanosoma brucei [1], the Activity is 94%. For the same compound, the EC50 in the series with Trypanosoma brucei [2] is over 1000 µM. The inhibition at 1000 µM in series [4] was determined as 20%.
As for `O=C(O)CN1C(=O)/C(=C/c2cccc(O)c2)SC1=S`, in the series with Trypanosoma brucei [1], the Activity came to 90%. Moreover, in the series on Trypanosoma brucei [2], the EC50 came to 345 µM.
